Reference: ChEMBL document CHEMBL1149745, “An antiplatelet aggregation principle and X-ray structural analysis of cis-khellactone diester from Peucedanum japonicum” (1992)

Key:
Assay type in all cases: functional, Oryctolagus cuniculus, Platelet
[1] = Antiplatelet aggregation activity in PAF-induced rabbit platelets assessed as aggregation at 100 ug/ml
In short: (§1)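 Platelets preincubated 3 min at 37° with test agent (100 µg/ml) or 0.5% DMSO as control, then challenged with an inducer: ADP 20 µM, PAF 2 ng/ml, arachidonic acid 100 µM, collagen 10 µg/ml. Percent aggregation reported as means ± S.E.M., n = 3–6, compared against the respective control.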

[2] = Antiplatelet aggregation activity in arachidonic acid-induced rabbit platelets assessed as aggregation at 100 ug/ml; in short: as §1
[3] = Antiplatelet aggregation activity in ADP-induced rabbit platelets assessed as aggregation at 100 ug/ml; in short: as §1
[4] = Antiplatelet aggregation activity in collagen-induced rabbit platelets assessed as aggregation at 100 ug/ml; in short: as §1

CC(C)CC(=O)O[C@H]1c2c(ccc3ccc(=O)oc23)OC(C)(C)[C@H]1OC(=O)CC(C)C
Activity [1]: 0% | Activity [2]: 49.8% | Activity [3]: 8.8% | Activity [4]: 39.3%

CC(C)=CC(=O)O[C@H]1c2c(ccc3ccc(=O)oc23)OC(C)(C)[C@H]1OC(=O)CC(C)C (relative stereo)
Activity [1]: 57.4% | Activity [2]: 76.3% | Activity [3]: 64% | Activity [4]: 75.7%

CC(C)=CC(=O)O[C@H]1c2c(ccc3ccc(=O)oc23)OC(C)(C)[C@H]1OC(=O)C=C(C)C (relative stereo)
Activity [1]: 73.2% | Activity [2]: 43.6% | Activity [3]: 61.7% | Activity [4]: 72.3%
